Structures can show the parent of a compound that is named as a salt. Calls of active or inactive are those of the source. No cut-off for these calls is given here.
Assays:
[1] = Cytotoxicity against human HepG2.2.15 cells assessed as reduction in cell viability; type: cell-based, HepG2 2.2.15
Hepatitis B virus [2] = assay: Antiviral activity against Hepatitis B virus infected in human HepG2.2.15 cells assessed as reduction in HBV DNA level in cell supernatants incubated for 5 days by real time PCR analysis; type: functional, organism-based; conditions: HepG2.2.15, 120 h
Hepatitis B virus [3] = assay: Antiviral activity against Hepatitis B virus infected in human HepG2.2.15 cells assessed as reduction in HBsAg level in cell supernatants incubated for 5 days by AlphaLisa assay; type: functional, organism-based; conditions: HepG2.2.15, 120 h
[4] = molecular target: T1, Aldehyde dehydrogenase X, mitochondrial (Homo sapiens) (UniProt P30837); assay: Binding affinity to ALDH X in human HePAD38 cells infected with HBV assessed as protein labelling at 20 uM after 1 hr by photoaffinity labelling in-situ fluorescence gel-based LC-MS/MS analysis; type: cell-based
T1 sequence (whole entry): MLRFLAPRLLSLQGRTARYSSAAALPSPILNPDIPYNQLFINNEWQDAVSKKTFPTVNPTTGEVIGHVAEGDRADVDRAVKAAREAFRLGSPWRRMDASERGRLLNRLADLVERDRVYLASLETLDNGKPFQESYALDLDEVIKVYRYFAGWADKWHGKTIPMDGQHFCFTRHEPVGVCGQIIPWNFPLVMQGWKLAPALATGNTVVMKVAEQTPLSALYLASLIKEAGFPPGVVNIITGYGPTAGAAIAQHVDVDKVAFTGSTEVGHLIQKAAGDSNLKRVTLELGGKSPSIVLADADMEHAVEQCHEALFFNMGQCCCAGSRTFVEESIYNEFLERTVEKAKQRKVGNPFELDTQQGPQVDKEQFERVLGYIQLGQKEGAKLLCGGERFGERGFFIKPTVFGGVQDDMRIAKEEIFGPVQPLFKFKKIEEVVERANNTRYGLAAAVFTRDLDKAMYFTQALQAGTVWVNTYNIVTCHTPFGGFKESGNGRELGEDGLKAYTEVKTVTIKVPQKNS
Procedure, shortened: (§1)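 Live HepAD38 cells incubated 1 h with photoaffinity probe at 20 μM final, then UV-irradiated. Cells were harvested and homogenized in HEPES lysis buffer. Lysates underwent copper-catalysed click conjugation to biotin-Diazo-azide, then large-scale affinity enrichment, with bound proteins identified by LC–MS/MS.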

[5] = molecular target: 60 kDa heat shock protein, mitochondrial (Homo sapiens) (UniProt P10809); assay: Binding affinity to 60 kDa HSP60 in human HePAD38 cells infected with HBV assessed as protein labelling at 20 uM after 1 hr by photoaffinity labelling in-situ fluorescence gel-based LC-MS/MS analysis; type: cell-based; procedure, shortened: as §1
60 kDa heat shock protein, mitochondrial (Homo sapiens), sequence (P10809 whole entry): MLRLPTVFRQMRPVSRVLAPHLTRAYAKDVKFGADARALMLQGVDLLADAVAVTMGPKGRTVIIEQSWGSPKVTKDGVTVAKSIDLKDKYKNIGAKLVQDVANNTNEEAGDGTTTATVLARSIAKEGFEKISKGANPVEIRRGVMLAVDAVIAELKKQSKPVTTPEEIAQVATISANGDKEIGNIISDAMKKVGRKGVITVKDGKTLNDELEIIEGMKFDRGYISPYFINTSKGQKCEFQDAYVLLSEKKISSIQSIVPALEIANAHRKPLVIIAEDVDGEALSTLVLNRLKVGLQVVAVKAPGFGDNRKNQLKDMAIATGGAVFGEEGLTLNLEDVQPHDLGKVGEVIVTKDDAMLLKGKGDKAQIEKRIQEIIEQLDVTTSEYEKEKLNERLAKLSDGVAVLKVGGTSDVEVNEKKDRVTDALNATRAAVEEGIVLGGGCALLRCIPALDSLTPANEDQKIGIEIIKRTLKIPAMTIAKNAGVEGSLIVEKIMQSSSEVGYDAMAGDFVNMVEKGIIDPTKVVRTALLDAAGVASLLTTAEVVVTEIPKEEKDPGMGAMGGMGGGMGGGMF

[6] = molecular target: T2, Aldehyde dehydrogenase 1A1 (Homo sapiens) (UniProt P00352); assay: Binding affinity to RALDH1 in human HePAD38 cells infected with HBV assessed as protein labelling at 20 uM after 1 hr by photoaffinity labelling in-situ fluorescence gel-based LC-MS/MS analysis; type: cell-based; procedure, shortened: as §1
T2 sequence (whole entry): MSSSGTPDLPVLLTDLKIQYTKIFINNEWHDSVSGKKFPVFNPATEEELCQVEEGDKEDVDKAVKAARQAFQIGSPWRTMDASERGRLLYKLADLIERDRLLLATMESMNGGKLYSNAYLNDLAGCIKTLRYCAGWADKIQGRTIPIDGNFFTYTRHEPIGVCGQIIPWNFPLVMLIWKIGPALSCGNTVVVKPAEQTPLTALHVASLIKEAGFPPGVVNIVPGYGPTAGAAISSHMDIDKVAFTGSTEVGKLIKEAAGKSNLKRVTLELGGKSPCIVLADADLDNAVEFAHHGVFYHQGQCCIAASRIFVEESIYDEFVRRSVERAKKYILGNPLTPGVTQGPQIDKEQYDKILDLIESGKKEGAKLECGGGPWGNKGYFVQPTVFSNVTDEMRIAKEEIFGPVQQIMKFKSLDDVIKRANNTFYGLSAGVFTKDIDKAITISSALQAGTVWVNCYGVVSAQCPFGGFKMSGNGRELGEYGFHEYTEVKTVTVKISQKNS

[7] = molecular target: T3, Isocitrate dehydrogenase [NADP], mitochondrial (Homo sapiens) (UniProt P48735); assay: Binding affinity to IDH in human HePAD38 cells infected with HBV assessed as protein labelling at 20 uM after 1 hr by photoaffinity labelling in-situ fluorescence gel-based LC-MS/MS analysis; type: cell-based; procedure, shortened: as §1
T3 sequence (whole entry): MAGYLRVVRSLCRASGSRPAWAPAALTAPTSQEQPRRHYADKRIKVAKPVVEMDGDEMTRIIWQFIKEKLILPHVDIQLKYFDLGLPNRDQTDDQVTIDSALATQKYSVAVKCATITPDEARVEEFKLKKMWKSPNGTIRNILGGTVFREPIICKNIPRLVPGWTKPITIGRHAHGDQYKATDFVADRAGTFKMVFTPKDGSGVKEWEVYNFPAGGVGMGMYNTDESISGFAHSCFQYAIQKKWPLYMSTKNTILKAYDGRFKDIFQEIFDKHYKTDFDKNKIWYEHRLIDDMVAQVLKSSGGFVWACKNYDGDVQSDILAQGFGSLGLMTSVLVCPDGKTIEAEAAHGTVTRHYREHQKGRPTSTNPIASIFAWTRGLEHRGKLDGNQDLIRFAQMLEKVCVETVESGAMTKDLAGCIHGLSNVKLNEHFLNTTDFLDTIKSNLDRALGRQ

[8] = molecular target: T4, Heme oxygenase 2 (Homo sapiens) (UniProt P30519); assay: Binding affinity to HMOX2 in human HePAD38 cells infected with HBV assessed as protein labelling at 20 uM after 1 hr by photoaffinity labelling in-situ fluorescence gel-based LC-MS/MS analysis; type: cell-based; procedure, shortened: as §1
T4 sequence (whole entry): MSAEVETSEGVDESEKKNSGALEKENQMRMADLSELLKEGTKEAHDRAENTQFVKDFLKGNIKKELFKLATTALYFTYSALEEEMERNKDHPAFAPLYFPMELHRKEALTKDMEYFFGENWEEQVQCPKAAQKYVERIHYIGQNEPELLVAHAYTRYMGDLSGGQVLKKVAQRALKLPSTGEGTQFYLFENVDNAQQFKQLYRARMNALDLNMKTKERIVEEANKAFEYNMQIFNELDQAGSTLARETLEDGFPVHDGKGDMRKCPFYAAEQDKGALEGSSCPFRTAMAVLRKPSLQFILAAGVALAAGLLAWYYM

[9] = molecular target: Poly(rC)-binding protein 1 (Homo sapiens) (UniProt Q15365); assay: Binding affinity to PCBP1 in human HePAD38 cells infected with HBV assessed as protein labelling at 20 uM after 1 hr by photoaffinity labelling in-situ fluorescence gel-based LC-MS/MS analysis; type: cell-based; procedure, shortened: as §1
Poly(rC)-binding protein 1 (Homo sapiens), sequence (Q15365 whole entry): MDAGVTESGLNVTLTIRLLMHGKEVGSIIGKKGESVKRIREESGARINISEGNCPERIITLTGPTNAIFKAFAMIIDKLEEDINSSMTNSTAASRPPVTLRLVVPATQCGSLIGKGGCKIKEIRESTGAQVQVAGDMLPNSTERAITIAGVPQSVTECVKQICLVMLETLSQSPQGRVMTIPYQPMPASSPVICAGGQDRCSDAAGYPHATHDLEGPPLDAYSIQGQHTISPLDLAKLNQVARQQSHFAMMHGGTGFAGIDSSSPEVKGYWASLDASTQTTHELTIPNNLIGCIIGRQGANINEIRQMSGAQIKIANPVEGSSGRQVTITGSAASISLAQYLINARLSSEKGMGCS

[10] = molecular target: Terminal nucleotidyltransferase 4B (Homo sapiens) (UniProt Q8NDF8); assay: Binding affinity to PAPD5 in human HePAD38 cells infected with HBV assessed as protein labelling at 20 uM after 1 hr by photoaffinity labelling in-situ fluorescence gel-based LC-MS/MS analysis; type: cell-based; procedure, shortened: as §1
Terminal nucleotidyltransferase 4B (Homo sapiens), sequence (Q8NDF8 whole entry): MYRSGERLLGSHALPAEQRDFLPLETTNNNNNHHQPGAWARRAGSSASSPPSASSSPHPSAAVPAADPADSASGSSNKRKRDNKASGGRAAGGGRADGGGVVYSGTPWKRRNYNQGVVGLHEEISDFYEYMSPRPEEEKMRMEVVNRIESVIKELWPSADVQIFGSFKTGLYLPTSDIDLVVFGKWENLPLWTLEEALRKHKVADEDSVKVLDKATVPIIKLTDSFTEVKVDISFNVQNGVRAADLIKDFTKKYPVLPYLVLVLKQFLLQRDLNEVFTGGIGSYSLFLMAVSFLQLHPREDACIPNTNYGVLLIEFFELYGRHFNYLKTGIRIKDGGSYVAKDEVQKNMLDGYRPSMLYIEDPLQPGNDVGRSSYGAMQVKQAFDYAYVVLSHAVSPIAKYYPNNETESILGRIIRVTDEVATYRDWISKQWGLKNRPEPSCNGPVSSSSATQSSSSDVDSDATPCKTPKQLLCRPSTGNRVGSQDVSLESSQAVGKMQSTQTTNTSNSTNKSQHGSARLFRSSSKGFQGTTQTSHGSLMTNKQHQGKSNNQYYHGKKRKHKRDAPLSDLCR

[11] = molecular target: Terminal nucleotidyltransferase 4A (Homo sapiens) (UniProt Q5XG87); assay: Binding affinity to PAPD7 in human HePAD38 cells infected with HBV assessed as protein labelling at 20 uM after 1 hr by photoaffinity labelling in-situ fluorescence gel-based LC-MS/MS analysis; type: cell-based; procedure, shortened: as §1
Terminal nucleotidyltransferase 4A (Homo sapiens), sequence (Q5XG87 whole entry): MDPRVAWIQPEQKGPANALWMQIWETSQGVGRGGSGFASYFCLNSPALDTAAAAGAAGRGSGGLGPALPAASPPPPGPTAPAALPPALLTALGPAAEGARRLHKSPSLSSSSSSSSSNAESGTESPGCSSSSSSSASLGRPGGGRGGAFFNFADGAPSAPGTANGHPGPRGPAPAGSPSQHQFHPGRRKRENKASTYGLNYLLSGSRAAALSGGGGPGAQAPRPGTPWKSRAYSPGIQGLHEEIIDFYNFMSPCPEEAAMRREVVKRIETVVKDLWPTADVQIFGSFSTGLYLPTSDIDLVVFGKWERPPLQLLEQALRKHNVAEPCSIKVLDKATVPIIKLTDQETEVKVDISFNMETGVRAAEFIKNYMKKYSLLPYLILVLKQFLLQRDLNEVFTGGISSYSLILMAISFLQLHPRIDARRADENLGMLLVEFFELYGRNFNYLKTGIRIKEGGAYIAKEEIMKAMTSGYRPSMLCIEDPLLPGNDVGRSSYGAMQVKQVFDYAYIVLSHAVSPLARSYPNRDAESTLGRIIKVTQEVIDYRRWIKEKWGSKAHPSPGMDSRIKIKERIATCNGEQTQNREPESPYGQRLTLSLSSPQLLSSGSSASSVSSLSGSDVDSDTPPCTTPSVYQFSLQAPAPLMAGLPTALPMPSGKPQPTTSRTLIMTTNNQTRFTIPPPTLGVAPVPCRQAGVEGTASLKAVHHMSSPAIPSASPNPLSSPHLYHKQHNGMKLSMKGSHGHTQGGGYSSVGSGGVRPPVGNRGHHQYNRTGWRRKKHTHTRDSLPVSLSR

Structure (SMILES)	EC50 (Hepatitis B virus [2]) [nM]	EC50 (Hepatitis B virus [3]) [nM]	other results
CC(C)OC(=O)OCOP(=O)(CO[C@H](C)Cn1cnc2c(N)ncnc21)OCOC(=O)OC(C)C [TENOFOVIR DISOPROXIL FUMARATE]	13.8	> 1000	–
COCCCOc1cc2c(cc1OC)-c1cc(=O)c(-c3csc(N)n3)cn1C(C(C)C)C2 (stereo not drawn)	816	367	–
COC(=O)c1cc2c(cc1O)CC(C(C)C)n1cc(C(=O)O)c(=O)cc1-2 (stereo not drawn)	89.5	412	–
C#CCCC1(CCOc2cc3c(cc2C(=O)OC)-c2cc(=O)c(C(=O)O)cn2[C@@H](C(C)C)C3)N=N1	82.2	305	CC50 [1]: > 150000 nM
COCCCOc1cc2c(cc1OCCOc1ccccc1)-c1cc(=O)c(C(=O)O)cn1C(C(C)C)C2 (stereo not drawn)	32.5	154	–

These reach a lower EC50 (Hepatitis B virus [2]). Values come first.

EC50 (Hepatitis B virus [2]) [nM]	EC50 (Hepatitis B virus [3]) [nM]	Structure (SMILES)	other results
6.1	2.25	COCCCOc1cc2c(cc1C(=O)OC)-c1cc(=O)c(C(=O)O)cn1C(C(C)C)C2 (stereo not drawn)	–
3.2	5.6	C#CCCC1(CCOc2cc3c(cc2C(=O)OC)-c2cc(=O)c(C(=O)O)cn2[C@H](C(C)C)C3)N=N1	CC50 [1]: > 150000 nM; Activity [4]: Active; Activity [5]: Active; Activity [6]: Active; Activity [7]: Active; Activity [8]: Active; Activity [9]: Active; Activity [10]: inactive; Activity [11]: inactive
3	1.3	COCCCOc1cc2c(cc1OC)-c1cc(=O)c(C(=O)O)cn1C(C(C)C)C2 (racemic)	–
3	5.7	COC(=O)c1cc2c(cc1N1CCCC1)CC(C(C)C)n1cc(C(=O)O)c(=O)cc1-2 (stereo not drawn)	–
